Measurements pooled from the literature.
Protocols differ between the studies behind these lines. pEC50, pIC50: −log10 of the molar value.
Target: Receptor-type tyrosine-protein kinase FLT3 (FLT3, Homo sapiens, UniProt P36888)
Sequence (P36888 27-993, as in one of the studies): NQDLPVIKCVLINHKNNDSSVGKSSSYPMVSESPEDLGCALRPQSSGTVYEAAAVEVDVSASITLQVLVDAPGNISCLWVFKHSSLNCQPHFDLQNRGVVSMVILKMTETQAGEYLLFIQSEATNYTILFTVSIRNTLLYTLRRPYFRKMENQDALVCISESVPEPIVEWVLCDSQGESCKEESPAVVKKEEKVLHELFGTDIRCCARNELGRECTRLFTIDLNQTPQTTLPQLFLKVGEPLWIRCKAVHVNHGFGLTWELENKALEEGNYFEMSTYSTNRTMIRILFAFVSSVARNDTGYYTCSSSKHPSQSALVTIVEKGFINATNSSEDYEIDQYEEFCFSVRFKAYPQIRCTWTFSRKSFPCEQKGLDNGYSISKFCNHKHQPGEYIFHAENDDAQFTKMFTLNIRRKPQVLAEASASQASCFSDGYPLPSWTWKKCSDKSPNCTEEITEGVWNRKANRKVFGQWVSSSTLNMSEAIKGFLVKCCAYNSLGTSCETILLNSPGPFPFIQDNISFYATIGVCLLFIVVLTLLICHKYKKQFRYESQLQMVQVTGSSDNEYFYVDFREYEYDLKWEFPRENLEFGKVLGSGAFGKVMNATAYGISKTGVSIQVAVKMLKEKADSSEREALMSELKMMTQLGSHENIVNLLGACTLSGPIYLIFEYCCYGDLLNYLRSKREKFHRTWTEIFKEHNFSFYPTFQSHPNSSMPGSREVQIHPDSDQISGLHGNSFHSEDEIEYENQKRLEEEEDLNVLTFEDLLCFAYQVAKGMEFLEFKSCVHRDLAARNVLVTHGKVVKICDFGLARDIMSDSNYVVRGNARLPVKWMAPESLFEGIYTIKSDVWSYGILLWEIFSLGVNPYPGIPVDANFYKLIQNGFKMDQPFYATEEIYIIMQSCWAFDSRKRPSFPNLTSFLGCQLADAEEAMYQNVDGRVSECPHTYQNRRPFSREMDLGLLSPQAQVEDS

| Structure (SMILES) | assay | quantity | value |
| --- | --- | --- | --- |
| C[C@H](Nc1ccnc(Nc2cccc(-c3cccnc3)c2)n1)C(=O)O | enzyme activity, inhibitor | pIC50 | < 4.64 |
| CN(C)c1ncnc(-c2ccc3nc(Nc4cc(CN5CCN(C(=O)CC(F)(F)F)CC5)ccn4)[nH]c3c2)c1Cl | target engagement in cells, BRET | pEC50 | < 4.30 |
| Cc1cc(Nc2cc(CN3CCOCC3)c3nc(C)c(Cc4ccc(Cl)cc4F)n3n2)n[nH]1 | enzyme activity, inhibitor, TR-FRET | pIC50 | 8.40 |
| COc1ccc2c(Oc3ccc4c(C(=O)Nc5ccccc5N)cccc4c3)ccnc2c1 | enzyme activity, inhibitor | pIC50 | < 6.30 |
| Cc1ccc(C(=O)Nc2ccc(Oc3cc4cnn(C)c4cc3-c3cn[nH]c3)c(F)c2)c(=O)n1-c1ccc(F)cc1 | cell growth or viability, ATP luminescence | pIC50 | 8.15 |
| c1cc(Nc2nccc(NC3CCCCC3)n2)cc(-c2ncco2)c1 | enzyme activity, inhibitor | pIC50 | 6.47 |
| C[C@H](c1ccnc(Nc2nc3ccc(-c4cc(N(C)C)ncn4)cc3[nH]2)c1)N1CCN(C(=O)CC(F)(F)F)CC1 | target engagement in cells, BRET | pEC50 | 4.66 |
| Cc1cc(Nc2cc3ncccc3c(N[C@@H]3C[C@H]4CC[C@@H](C3)N4CCC#N)n2)n[nH]1 | target engagement in cells, inhibitor, BRET | pIC50 | 5.70 |
| CCCNc1ccnc(Nc2cccc(-c3cccnc3)c2)n1 | enzyme activity, inhibitor | pIC50 | > 8.22 |
| CN(C)c1ccc(C=C2C(=O)Nc3ccccc32)cc1 | enzyme activity, inhibitor, radiometric | pIC50 | 7.15 |
